The values that follow come from ChEMBL document CHEMBL1144395, “Design and synthesis of potent pyridazine inhibitors of p38 MAP kinase” (Bioorg Med Chem Lett, 2005).

Broadly, the Ki is the dissociation constant of the complex between target and ligand, obtained from inhibition or displacement. A higher Ki goes with weaker binding. What is called IC50 is the concentration that gives 50% inhibition. High values mean weaker potency, low ones greater potency. One may read the ED50 as the dose that gives a 50% effect, or the effect in half of the subjects. A lower ED50 goes with greater potency.

Structures are written as SMILES. A value given as a limit tells only on which side of the number the result lay.

Assay [1] is described as follows: Inhibitory activity against mitogen-activated protein kinase p38. Details: species or system Homo sapiens.
A further assay relates to THP-1. Nature of the assay: Inhibitory concentration against TNF-alpha production in THP-1 cells. The class given is functional, cell-based. Conditions: Homo sapiens.
Assay [2] is described as follows: Inhibitory activity against c-Jun N-terminal kinase 3 (JNK3). Details: species or system Homo sapiens.
The subject of another assay is Cell line. Nature of the assay: Inhibitory concentration against LPS-induced release of TNF-alpha in human whole blood. The class given is functional, cell-based.
For another assay, the species on record is Mus musculus. Nature of the assay: Effective dose against murine LPS challenge model. It is filed as functional. In short, it runs like this:
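Oral dosing to BALB/c mice (n = 5) 1 h before intravenous LPS ([…]); blood taken 90 min after LPS, serum TNF-α measured by ELISA; % inhibition = [(vehicle control − compound)/(vehicle control)] × 100; ED50 derived from this inhibition.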

The species named for a further assay is Rattus norvegicus. As to the kind of experiment: Effective dose against rat collagen-induced arthritis (CIA) model. It is filed as functional.

For the compound `O=C(CO)N[C@H](CNc1cc(-c2ccncc2)c(-c2cccc3ccccc23)nn1)Cc1ccccc1`, the results for the Ki in assay [1] and in assay [2] were 65.9 nM and 211 nM, respectively. The IC50 in the assay on THP-1 came to 661 nM.

For the compound `CC(C)C[C@H]1CN(c2cc(-c3ccncc3)c(-c3cccc4ccccc34)nn2)CCN1`, the Ki in assay [1] is 29.7 nM; in assay [2], 650 nM. For the same compound, the IC50 in the assay with THP-1 came to 63.6 nM; with Cell line, 547 nM.

For the compound `O=C(CNc1nccc(-c2cc(C3CCNCC3)nnc2-c2cccc(C(F)(F)F)c2)n1)c1ccccc1`, the inhibition constant (Ki) in assay [1] is 709 nM; in assay [2] it was over 10000 nM. Further, in the assay on THP-1, the IC50 stood at 1290 nM.

As to `CC(Nc1nccc(-c2cc(C3CCNCC3)nnc2-c2cccc(C(F)(F)F)c2)n1)c1ccc(F)cc1` (centres undefined), the figures for the Ki in assay [1] and in assay [2] were 10.2 nM and over 10000 nM, respectively. Moreover, the midpoint of inhibition in the assay with THP-1, the IC50, lay at 93.4 nM.

Turning to `c1ccc(C[C@@H](CNc2cc(-c3ccncc3)c(-c3cccc4ccccc34)nn2)N2CCCC2)cc1`, the Ki in assay [1] was 9.2 nM; in assay [2] it was 81.5 nM. In the assay with THP-1, this compound had an IC50 of 5.5 nM.

As for `CC(N)(CNc1cc(-c2ccncn2)c(-c2cccc(C(F)(F)F)c2)nn1)Cc1ccccc1` (centres undefined), the Ki in assay [1] was 179 nM; in assay [2], over 10000 nM. The compound further registered an IC50 in the assay on THP-1 of 251 nM.

In the case of `O=C(CNc1nccc(-c2cc(C3CCNCC3)nnc2-c2cccc(C(F)(F)F)c2)n1)c1ccc(F)cc1`, the Ki was 1770 nM in assay [1] and over 10000 nM in assay [2]. The IC50 with THP-1 amounted to 1240 nM.

`c1ccc(C[C@H]2CN(c3cc(-c4ccncc4)c(-c4cccc5ccccc45)nn3)CCN2)cc1`: the figures for the Ki in assay [1] and in assay [2] were 7.3 nM and 160 nM, respectively. The IC50 was 67.6 nM with THP-1 and 240 nM in the assay with Cell line. For the same compound, the ED50 in the assay filed under Mus musculus came to 1.28 mg/kg; in the assay filed under Rattus norvegicus, 2.7 mg/kg.

With `N[C@H](CNc1cc(-c2ccncn2)c(-c2cccc(C(F)(F)F)c2)nn1)Cc1ccccc1`, the Ki in assay [1] is 56.2 nM; in assay [2], over 10000 nM. Moreover, the results for the IC50 with THP-1 and in the assay on Cell line were 40.2 nM and 1830 nM, respectively.

As for `C[C@H](Nc1cc(-c2cc(C3CCNCC3)nnc2-c2cccc(C(F)(F)F)c2)ccn1)c1ccccc1`, the figures for the Ki in assay [1] and in assay [2] were 2.1 nM and 2970 nM, respectively. The IC50 in the assay with THP-1 came to 21.5 nM; with Cell line, 5850 nM.

On to `O=C(CO)N1CCN(c2cc(-c3ccncc3)c(-c3cccc4ccccc34)nn2)C[C@@H]1Cc1ccccc1`, for which the Ki in assay [1] is 31.8 nM; in assay [2], 72.5 nM. The compound further had an IC50 in the assay with THP-1 of 552 nM.

`C[C@H](Nc1nccc(-c2cc(C3CCNCC3)nnc2-c2cccc(C(F)(F)F)c2)n1)c1ccccc1`: the figures for the Ki in assay [1] and in assay [2] were 1.6 nM and 1580 nM, respectively. The IC50 in the assay on THP-1 came out at 5.3 nM; in the assay on Cell line, 1560 nM.

For the compound `N[C@H](CNc1cc(-c2ccncc2)c(-c2cccc3ccccc23)nn1)Cc1ccc(F)cc1`, the inhibition constant Ki in assay [1] was 1.8 nM; in assay [2], 1060 nM. Besides, the IC50 worked out at 92.2 nM in the assay with THP-1 and 948 nM in the assay on Cell line.

On to `CC(C)N[C@H](CNc1cc(-c2ccncc2)c(-c2cccc3ccccc23)nn1)Cc1ccccc1`, for which the Ki in assay [1] turned out to be 20.4 nM; in assay [2], 598 nM. Further, in the assay on THP-1, the IC50 was found to be 110 nM.

For `N[C@H](CNc1cc(-c2ccncc2)c(-c2cccc3ccccc23)nn1)Cc1ccccc1`, the Ki was 7 nM in assay [1] and 735 nM in assay [2]. The IC50 in the assay on THP-1 was 50.1 nM; with Cell line it was 165 nM.
